From ChEMBL document CHEMBL1914293, “Pharmacophore-based discovery of FXR-agonists. Part II: identification of bioactive triterpenes from Ganoderma lucidum” (Bioorg Med Chem, 2011)
The source made the active and inactive calls. The rule behind the calls is not given here.

Tests used:
Assay type in all cases: functional, cell-based
[1] = system: HUVEC; experiment: Antiinflammatory activity in human HUVEC cells assessed as inhibition of LPS-induced IL-8 mRNA expression at 5 uM for 10 mins measured after 4 hrs of LPS challenge by Q-PCR analysis
Procedure, shortened: (§1)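 hTERT-immortalized HUVEC (HUVECtert) were grown in M199 with 20% FBS, endothelial cell growth supplement and antibiotics. Cells were treated with compounds at 5 μM, then stimulated with TNFα (human recombinant, 100 ng/mL) or LPS (E. coli 055:B5, 300 ng/mL). IL-8 and E-selectin mRNA were measured by qPCR, normalized to β2-microglobulin (Pfaffl method), and expressed as fold over untreated control. Statistics used ANOVA with Bonferroni post-test.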

[2] = system: HUVEC; experiment: Antiinflammatory activity in human HUVEC cells assessed as inhibition of TNF-alpha-induced E-selectin mRNA expression at 5 uM for 10 mins measured after 4 hrs of LPS challenge by Q-PCR analysis; procedure, shortened: as §1
[3] = system: HUVEC; experiment: Antiinflammatory activity in human HUVEC cells assessed as inhibition of LPS-induced E-selectin mRNA expression at 5 uM for 10 mins measured after 4 hrs of LPS challenge by Q-PCR analysis; procedure, shortened: as §1
[4] = system: HUVEC; experiment: Antiinflammatory activity in human HUVEC cells assessed as inhibition of TNF-alpha-induced IL-8 mRNA expression at 5 uM for 10 mins measured after 4 hrs of LPS challenge by Q-PCR analysis; procedure, shortened: as §1
[5] = target: T1, Bile acid receptor/Retinoic acid receptor RXR-alpha (Mus musculus, UniProt P28700+Q60641); experiment: Agonist activity at full length mouse FXR/RXRalpha expressed in human HEK293 cells assessed as induction of transcriptional activity after 18 hrs by dual luciferase reporter gene assay
T1 sequence (P28700 whole entry): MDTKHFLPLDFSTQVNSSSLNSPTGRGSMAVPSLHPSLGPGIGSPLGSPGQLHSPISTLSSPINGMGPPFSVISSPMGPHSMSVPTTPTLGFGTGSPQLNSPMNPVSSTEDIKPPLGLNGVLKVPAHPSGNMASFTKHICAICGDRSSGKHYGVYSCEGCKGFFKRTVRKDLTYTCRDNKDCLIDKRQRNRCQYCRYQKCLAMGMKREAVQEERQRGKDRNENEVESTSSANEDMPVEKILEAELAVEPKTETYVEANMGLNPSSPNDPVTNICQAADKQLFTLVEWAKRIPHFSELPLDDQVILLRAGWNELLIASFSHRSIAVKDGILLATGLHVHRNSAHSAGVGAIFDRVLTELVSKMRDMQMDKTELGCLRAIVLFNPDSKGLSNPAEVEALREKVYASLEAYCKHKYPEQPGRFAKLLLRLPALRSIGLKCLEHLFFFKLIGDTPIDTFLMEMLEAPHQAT
T1 sequence (Q60641 whole entry): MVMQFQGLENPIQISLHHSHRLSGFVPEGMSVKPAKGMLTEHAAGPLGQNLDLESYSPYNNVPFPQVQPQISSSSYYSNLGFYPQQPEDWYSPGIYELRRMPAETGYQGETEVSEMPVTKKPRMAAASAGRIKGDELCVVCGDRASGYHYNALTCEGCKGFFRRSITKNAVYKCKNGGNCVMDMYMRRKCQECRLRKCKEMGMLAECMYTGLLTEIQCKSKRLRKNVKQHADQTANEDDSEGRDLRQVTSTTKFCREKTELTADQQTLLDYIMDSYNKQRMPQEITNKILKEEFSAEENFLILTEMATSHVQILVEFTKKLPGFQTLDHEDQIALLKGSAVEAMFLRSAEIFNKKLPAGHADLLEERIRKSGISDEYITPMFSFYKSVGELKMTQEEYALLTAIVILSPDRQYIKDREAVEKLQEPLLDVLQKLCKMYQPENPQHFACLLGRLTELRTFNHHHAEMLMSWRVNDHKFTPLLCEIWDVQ

Q: With `C[C@H](CCC=C(CO)CO)[C@H]1CC[C@@]2(C)C3=CC[C@H]4C(C)(C)C(=O)CC[C@]4(C)C3=CC[C@]12C` [GANODERIOL F] as the compound, how does the inhibition [1] read?
A: Active

Q: And the inhibition [2]?
A: Active

Q: What about the inhibition [3] of the same compound?
A: Active

Q: What about the inhibition [4] of the same compound?
A: Active

Q: And the EC50 [5]?
A: 5 µM

Q: For `C[C@H](CC[C@H](O)C(C)(C)O)[C@H]1CC[C@@]2(C)C3=C(CC[C@]12C)[C@@]1(C)CCC(=O)C(C)(C)[C@@H]1CC3=O` [LUCIDUMOL A], which inhibition [1] is on record?
A: Active

Q: What about the inhibition [2] of the same compound?
A: Active

Q: And the inhibition [3]?
A: Active

Q: And the inhibition [4]?
A: Active

Q: And the EC50 [5]?
A: > 18.6 µM

Q: What does the source list for `CC(C)[C@@H](C)/C=C/[C@@H](C)[C@H]1CC[C@@H]2[C@]1(C)CC[C@H]1[C@]23C=C[C@]2(C[C@@H](O)CC[C@]12C)OO3` [ERGOSTEROL PEROXIDE]?
A: inhibition [1]: Active; inhibition [2]: Active; inhibition [3]: Active; inhibition [4]: Active; EC50 [5]: 0.85 µM

Q: Which results are given for `C/C(=C/CC[C@@H](C)[C@H]1C[C@H](O)[C@@]2(C)C3=CC[C@H]4C(C)(C)C(=O)CC[C@]4(C)C3=CC[C@]12C)C(=O)O` [GANODERIC ACID TR]?
A: inhibition [1]: Active; inhibition [2]: Active; inhibition [3]: Active; inhibition [4]: Active; EC50 [5]: > 14 µM

Q: How did the inhibition [1] turn out when `C[C@H](CC[C@H](O)[C@](C)(O)CO)[C@H]1CC[C@@]2(C)C3=CC[C@H]4C(C)(C)C(=O)CC[C@]4(C)C3=CC[C@]12C` [GANODERMANONTRIOL] was run?
A: Active

Q: What about the inhibition [2] of the same compound?
A: Active

Q: What about the inhibition [3] of the same compound?
A: Active

Q: What about the inhibition [4] of the same compound?
A: Active

Q: What about the EC50 [5] of the same compound?
A: 2.5 µM
